# From ChEMBL document CHEMBL1152259, “Synthesis of new sulfonate and phosphonate derivatives for cation-independent mannose 6-phosphate receptor targeting” (Bioorg Med Chem Lett, 2008)
# Key:
# [1] = molecular target: Insulin-like growth factor 2 receptor ([…], cation-independent mannose-6-phosphate receptor, CI-MPR; hIGF-IIR) (Homo sapiens, UniProt P11717); assay: Binding affinity to CI-M6PR
# Procedure, shortened: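 Competitive displacement ELISA: biotinylated CI-M6PR bound to pentamannose 6-phosphate adsorbed on microtiter wells, challenged with increasing analog concentrations. Remaining bound receptor detected with streptavidin/peroxidase and o-phenylenediamine substrate by optical density. IC50 taken from dose-inhibition curves. Mean of triplicates from one experiment, confirmed in two further experiments.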
# Serum = assay: Stability in human serum after 2 days; type: ADME, cell-free; conditions: 48 h
# Procedure, shortened: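 Analogs incubated 2 days at 37 °C with 75% human serum or without serum. Residual capacity to inhibit biotinylated CI-M6PR binding to plate-adsorbed pentamannose 6-phosphate was then assayed. Result expressed relative to day-0 controls with or without serum, set as 100%. Mean ± standard deviations of triplicates, confirmed in two further experiments.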
# MDA-MB-231 = assay: Cytotoxicity against human MDA-MB-231 cells up to 100 uM by MTT assay; type: cell-based
# Procedure, shortened: (§1)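 Human fibroblasts, MCF7 and MDA-MB-231 cells exposed in culture medium for 4 days to increasing concentrations up to 100 µM, with untreated controls. Proliferation read by MTT assay. Triplicates from one experiment, confirmed in two further experiments.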
# MCF7 = assay: Cytotoxicity against human MCF7 cells up to 100 uM by MTT assay; type: cell-based; procedure, shortened: as §1
# [2] = Cytotoxicity against human fibroblast up to 100 uM after 4 days by MTT assay; type: cell-based; conditions: 96 h; procedure, shortened: as §1
# Chain of UniProt P11717 (P11717 whole entry, looked up): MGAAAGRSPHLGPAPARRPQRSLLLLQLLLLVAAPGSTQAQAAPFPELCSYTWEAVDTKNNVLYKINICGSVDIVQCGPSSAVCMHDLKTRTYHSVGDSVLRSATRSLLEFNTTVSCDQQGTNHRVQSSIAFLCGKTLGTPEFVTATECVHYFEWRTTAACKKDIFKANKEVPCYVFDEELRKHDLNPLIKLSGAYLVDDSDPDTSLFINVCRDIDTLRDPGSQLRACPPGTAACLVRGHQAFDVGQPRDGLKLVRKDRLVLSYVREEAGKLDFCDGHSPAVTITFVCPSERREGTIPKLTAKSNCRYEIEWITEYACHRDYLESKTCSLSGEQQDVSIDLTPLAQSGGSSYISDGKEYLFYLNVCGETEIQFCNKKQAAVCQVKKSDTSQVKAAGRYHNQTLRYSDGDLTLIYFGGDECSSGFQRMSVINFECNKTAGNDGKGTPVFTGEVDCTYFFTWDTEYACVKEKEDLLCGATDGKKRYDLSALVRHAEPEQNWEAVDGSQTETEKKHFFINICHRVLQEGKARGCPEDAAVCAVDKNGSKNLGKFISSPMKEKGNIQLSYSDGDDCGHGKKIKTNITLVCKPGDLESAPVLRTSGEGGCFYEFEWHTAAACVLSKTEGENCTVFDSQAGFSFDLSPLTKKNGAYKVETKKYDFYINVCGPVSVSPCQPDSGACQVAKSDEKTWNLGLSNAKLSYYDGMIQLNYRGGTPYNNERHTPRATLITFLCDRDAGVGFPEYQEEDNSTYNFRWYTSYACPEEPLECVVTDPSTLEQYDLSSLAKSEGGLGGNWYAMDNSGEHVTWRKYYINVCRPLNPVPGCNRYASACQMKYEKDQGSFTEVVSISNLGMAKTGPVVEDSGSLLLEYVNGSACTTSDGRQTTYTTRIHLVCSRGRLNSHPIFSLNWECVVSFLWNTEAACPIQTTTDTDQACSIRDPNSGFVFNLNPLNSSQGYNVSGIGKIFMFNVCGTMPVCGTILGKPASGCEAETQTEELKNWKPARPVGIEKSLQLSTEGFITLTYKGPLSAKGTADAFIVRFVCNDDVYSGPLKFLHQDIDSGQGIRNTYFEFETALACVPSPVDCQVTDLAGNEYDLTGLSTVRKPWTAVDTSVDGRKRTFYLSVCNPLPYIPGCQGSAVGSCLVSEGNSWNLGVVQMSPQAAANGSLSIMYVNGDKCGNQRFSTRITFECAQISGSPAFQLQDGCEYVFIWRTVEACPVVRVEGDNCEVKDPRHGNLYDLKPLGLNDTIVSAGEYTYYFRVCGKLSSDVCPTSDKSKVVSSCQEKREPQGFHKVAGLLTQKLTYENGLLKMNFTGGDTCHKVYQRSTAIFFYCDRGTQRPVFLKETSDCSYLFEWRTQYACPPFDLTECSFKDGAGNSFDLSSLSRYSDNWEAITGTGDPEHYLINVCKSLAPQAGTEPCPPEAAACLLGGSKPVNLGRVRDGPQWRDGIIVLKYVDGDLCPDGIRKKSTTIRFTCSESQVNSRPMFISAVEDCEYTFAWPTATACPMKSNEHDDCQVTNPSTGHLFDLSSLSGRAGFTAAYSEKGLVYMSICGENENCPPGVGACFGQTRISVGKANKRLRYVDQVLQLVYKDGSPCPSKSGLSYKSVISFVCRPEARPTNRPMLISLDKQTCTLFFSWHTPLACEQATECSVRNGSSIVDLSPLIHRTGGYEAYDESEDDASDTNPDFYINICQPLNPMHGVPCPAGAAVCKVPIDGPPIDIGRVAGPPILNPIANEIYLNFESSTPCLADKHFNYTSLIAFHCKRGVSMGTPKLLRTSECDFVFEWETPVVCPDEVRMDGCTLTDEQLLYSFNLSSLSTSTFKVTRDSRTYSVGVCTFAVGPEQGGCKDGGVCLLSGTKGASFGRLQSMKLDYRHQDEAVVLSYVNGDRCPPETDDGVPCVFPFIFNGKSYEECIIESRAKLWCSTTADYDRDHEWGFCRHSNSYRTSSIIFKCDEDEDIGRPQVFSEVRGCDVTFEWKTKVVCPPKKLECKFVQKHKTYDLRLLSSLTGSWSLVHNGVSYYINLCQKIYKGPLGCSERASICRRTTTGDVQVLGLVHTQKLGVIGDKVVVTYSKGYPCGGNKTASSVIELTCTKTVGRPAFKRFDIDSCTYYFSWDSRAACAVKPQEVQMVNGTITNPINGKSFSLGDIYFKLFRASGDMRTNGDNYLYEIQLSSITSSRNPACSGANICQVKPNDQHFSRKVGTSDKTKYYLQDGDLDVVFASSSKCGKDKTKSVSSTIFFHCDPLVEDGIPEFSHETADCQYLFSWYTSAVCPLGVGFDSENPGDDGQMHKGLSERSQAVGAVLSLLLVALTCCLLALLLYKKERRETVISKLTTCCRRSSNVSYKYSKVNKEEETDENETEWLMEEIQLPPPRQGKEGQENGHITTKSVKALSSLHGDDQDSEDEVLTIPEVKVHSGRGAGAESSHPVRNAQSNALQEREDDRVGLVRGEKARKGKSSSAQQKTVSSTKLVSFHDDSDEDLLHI
SMILES,IC50 [1] [µM],Stability (Serum),Activity (MDA-MB-231),Activity (MCF7),Activity [2]
O=P(O)(O)OC[C@H]1OC(O)[C@@H](O)[C@@H](O)[C@@H]1O (stereo partly specified),23,,,,
CO[C@H]1O[C@H](CCS(=O)(=O)[O-])[C@@H](O)[C@H](O)[C@@H]1O.[Na+],150,Stable,Not Active,Not Active,Not Active
CO[C@H]1O[C@H](/C=C/P(=O)([O-])[O-])[C@@H](O)[C@H](O)[C@@H]1O.[Na+].[Na+],22,Stable,Not Active,Not Active,Not Active
CO[C@H]1O[C@H](/C=C/S(=O)(=O)[O-])[C@@H](O)[C@H](O)[C@@H]1O.[Na+],71,Stable,Not Active,Not Active,Not Active
